Laboratory results taken from ChEMBL document CHEMBL1177648, “Synthesis and anti breast cancer activity of biphenyl based chalcones” (Bioorg Med Chem, 2010).
Calls of active or inactive are those of the source. No cut-off for these calls is given here.

Columns and labels:
HEK293 = assay: Cytotoxicity against HEK293 cells after 24 hrs by MTT assay; format: cell-based, Homo sapiens
Procedure, shortened: (§1)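 Cells seeded at 1 × 10⁴/well in DMEM with 10% FBS and held 24 h at 37 °C in CO₂. Compounds diluted in culture medium and incubated 24 h. Medium removed, MTT (5 mg/ml) added for 4 h, formazan dissolved in DMSO, absorbance read at 540 nm. Viability given as percent of untreated cells.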

MCF7 = assay: Cytotoxicity against human MCF7 cells after 24 hrs by MTT assay; format: functional, cell-based; procedure, shortened: as §1
HeLa = assay: Cytotoxicity against human HeLa cells after 24 hrs by MTT assay; format: functional, cell-based; procedure, shortened: as §1
MDA-MB-231 [1] = assay: Cytotoxicity against human MDA-MB-231 cells after 24 hrs by MTT assay; format: functional, cell-based; procedure, shortened: as §1
MDA-MB-231 [2] = assay: Induction of apoptosis in human MDA-MB-231 cells assessed as increase in caspase level at 5 uM after 24 hrs; format: functional, cell-based
Procedure, shortened: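 MDA-MB231 cells kept serum-deprived for 4 h, then treated 24 h at 5 µM. Cells incubated with caspase substrate DEVD-rhodamine-110 in a homogeneous caspase assay. Fluorescence of released rhodamine-110 measured at […].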

MDA-MB-231 [3] = assay: Cell cycle arest in human MDA-MB-231 cells assessed as increase in p21 mRNA expression at 5 uM after 24 hrs by RT-PCR; format: functional, cell-based
Procedure, shortened: (§2)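 MDA-MB231 cells (1 × 10⁶) grown overnight in six-well plates, treated at 5 µM. Total RNA isolated with Trizol, 1 µg digested with DNase I, then reverse transcribed. Relative mRNA levels of cyclin A1, bax, bcl-2, p21 and p53 measured by real-time PCR against untreated control.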

MDA-MB-231 [4] = assay: Cell cycle arrest in human MDA-MB-231 cells assessed as decrease in S phase at 5 uM after 24 hrs annexin-V FITC and PI staining by flow cytometry; format: functional, cell-based
MDA-MB-231 [5] = assay: Cell cycle arrest in human MDA-MB-231 cells assessed as reduction in bcl2 mRNA expression at 5 uM after 24 hrs by RT-PCR; format: functional, cell-based; procedure, shortened: as §2
MDA-MB-231 [6] = assay: Induction of apoptosis in human MDA-MB-231 cells assessed as early apoptotic cells at 5 uM after 24 hrs annexin-V FITC and PI staining by flow cytometry; format: functional, cell-based
Procedure, shortened: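 MDA-MB231 cells (1 × 10⁶) grown overnight in six-well plates, then given 5 µM final compound or vehicle (0.001% DMSO) for 24 h. Floating and adherent cells harvested by trypsinization and washed with PBS. 1 × 10⁵ cells stained with Annexin V-FITC and propidium iodide and analysed by flow cytometry with 488 nm excitation; Annexin V-FITC read at 535 nm emission.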

MDA-MB-231 [7] = assay: Cell cycle arrest in human MDA-MB-231 cells assessed as increase in bax mRNA expression at 5 uM after 24 hrs by RT-PCR; format: functional, cell-based; procedure, shortened: as §2
MDA-MB-231 [8] = assay: Induction of apoptosis in human MDA-MB-231 cells assessed as reduction in membrane potential at 5 uM after 24 hrs by flow cytometry; format: functional, cell-based
Procedure, shortened: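 MDA-MB-231 cells treated 24 h at 5 µM, collected by trypsinization and washed with PBS. Cells loaded with JC-1 for 15 min at 37 °C, rinsed three times in phenol-red-free high-glucose DMEM and resuspended in prewarmed medium. Membrane potential taken as the red/green (590/530 nm) fluorescence ratio.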

MDA-MB-231 [9] = assay: Cell cycle arrest in human MDA-MB-231 cells assessed as reduction in cyclin A1 mRNA expression at 5 uM after 24 hrs by RT-PCR; format: functional, cell-based; procedure, shortened: as §2
MDA-MB-231 [10] = assay: Cell cycle arest in human MDA-MB-231 cells assessed as increase in sub G1 phase at 5 uM after 24 hrs annexin-V FITC and PI staining by flow cytometry; format: functional, cell-based
MDA-MB-231 [11] = assay: Cell cycle arrest in human MDA-MB-231 cells assessed as increase in p53 mRNA expression at 5 uM after 24 hrs by RT-PCR; format: functional, cell-based; procedure, shortened: as §2
[12] = Homo sapiens, HEK293, 24 h, read-out: IC50
[13] = Homo sapiens, MCF7, 24 h, read-out: IC50
[14] = Homo sapiens, HeLa, 24 h, read-out: IC50
[15] = Homo sapiens, MDA-MB-231, 24 h, read-out: IC50

For COc1ccc(/C=C/C(=O)c2c(C)cc(O)c(C(=O)/C=C/c3ccc(OC)cc3)c2-c2ccc(Br)cc2)cc1, the IC50 (HEK293; hek293) was “Not Active”, the IC50 (MCF7; mcf7) was “Not Active” and the IC50 (HeLa; hela) was “Not Active”. For the same molecule, the IC50 (MDA-MB-231 [1]; mda-mb-231) was “Not Active”.

In the case of Cc1cc(O)c(C(=O)/C=C/c2ccc(Cl)cc2)c(-c2ccc(Br)cc2)c1C(=O)/C=C/c1ccc(Cl)cc1, the IC50 (HEK293; [12]) is reported as 25 µM, the IC50 (MCF7; [13]) is reported as 20 µM and the IC50 (HeLa; [14]) is reported as 32 µM. For the same molecule, the IC50 (MDA-MB-231 [1]; [15]) was 15 µM.

For Cc1cc(O)c(C(=O)/C=C/c2ccc(OCc3ccccc3)cc2)c(-c2ccccc2)c1C(=O)/C=C/c1ccc(OCc2ccccc2)cc1, the IC50 (HEK293; [12]) was 30 µM, the IC50 (MCF7; [13]) was 10 µM and the IC50 (HeLa; [14]) was 20 µM. For the same molecule, the IC50 (MDA-MB-231 [1]; [15]) was 10 µM.

With Cc1cc(O)c(C(=O)/C=C/c2cccc(Cl)c2)c(-c2ccccc2)c1C(=O)/C=C/c1cccc(Cl)c1 the IC50 (HEK293; [12]) was 15 µM, the Activity (MDA-MB-231 [2]) was “Active” and the Activity (MDA-MB-231 [3]) was “Active”. For the same molecule, the Activity (MDA-MB-231 [4]) was “Active”, the Activity (MDA-MB-231 [5]) was “Active” and the Activity (MDA-MB-231 [6]) was “Active”. The IC50 (MCF7; [13]) was 20 µM, the IC50 (HeLa; [14]) was 22 µM and the Activity (MDA-MB-231 [7]) was “Active”. The Activity (MDA-MB-231 [8]) was “Active”, the IC50 (MDA-MB-231 [1]; [15]) was 4.67 µM and the Activity (MDA-MB-231 [9]) was “Active”. For the same molecule, the Activity (MDA-MB-231 [10]) was “Active” and the Activity (MDA-MB-231 [11]) was “Active”.

For COc1ccc(/C=C/C(=O)c2c(C)cc(O)c(C(=O)/C=C/c3ccc(OC)c(OC)c3)c2-c2ccccc2)cc1OC, the IC50 (HEK293; hek293) was “Not Active”, the IC50 (MCF7; mcf7) was “Not Active” and the IC50 (HeLa; hela) was “Not Active”. For the same molecule, the IC50 (MDA-MB-231 [1]; mda-mb-231) was “Not Active”.

With Cc1cc(O)c(C(=O)/C=C/c2ccc(Cl)cc2)c(-c2ccc(OCc3ccccc3)cc2)c1C(=O)/C=C/c1ccc(Cl)cc1 the IC50 (HEK293; hek293) was “Not Active”, the IC50 (MCF7; mcf7) was “Not Active” and the IC50 (HeLa; hela) was “Not Active”. For the same molecule, the IC50 (MDA-MB-231 [1]; [15]) was 30 µM.

In the case of Cc1cc(O)c(C(=O)/C=C/c2ccc(Br)cc2)c(-c2ccccc2)c1C(=O)/C=C/c1ccc(Br)cc1, the IC50 (HEK293; [12]) is reported as 10 µM, the IC50 (MCF7; [13]) is reported as 10 µM and the IC50 (HeLa; [14]) is reported as 33.5 µM. The IC50 (MDA-MB-231 [1]; [15]) was 10 µM.

Cc1cc(O)c(C(=O)/C=C/c2ccccc2)c(-c2ccc(Br)cc2)c1C(=O)/C=C/c1ccccc1 gave an IC50 (HEK293; [12]) of 30 µM, an IC50 (MCF7; [13]) of 10 µM and an IC50 (HeLa; [14]) of 30 µM. It also gave an IC50 (MDA-MB-231 [1]; [15]) of 8 µM.

Cc1cc(O)c(C(=O)/C=C/c2ccc(OCc3ccccc3)cc2)c(-c2ccc(Br)cc2)c1C(=O)/C=C/c1ccc(OCc2ccccc2)cc1 was tested, and the IC50 (HEK293; [12]) was 25 µM, the IC50 (MCF7; [13]) was 20 µM and the IC50 (HeLa; hela) was “Not Active”. The IC50 (MDA-MB-231 [1]; [15]) was 20 µM.

COc1ccc(/C=C/C(=O)c2c(C)cc(O)c(C(=O)/C=C/c3ccc(OC)cc3)c2-c2ccc(OCc3ccccc3)cc2)cc1 was tested, and the IC50 (HEK293; [12]) was 28 µM, the IC50 (MCF7; [13]) was 30 µM and the IC50 (HeLa; [14]) was 28 µM. It also gave an IC50 (MDA-MB-231 [1]; [15]) of 12 µM.

Cc1cc(O)c(C(=O)/C=C/c2ccccc2Cl)c(-c2ccccc2)c1C(=O)/C=C/c1ccccc1Cl was tested, and the IC50 (HEK293; hek293) was “Not Active”, the IC50 (MCF7; mcf7) was “Not Active” and the IC50 (HeLa; hela) was “Not Active”. The IC50 (MDA-MB-231 [1]; mda-mb-231) was “Not Active”.

In the case of Cc1cc(O)c(C(=O)/C=C/c2ccccc2Cl)c(-c2ccc(Cl)cc2)c1C(=O)/C=C/c1ccccc1Cl, the IC50 (HEK293; [12]) is reported as 30 µM, the IC50 (MCF7; [13]) is reported as 30 µM and the IC50 (HeLa; hela) is reported as “Not Active”. It also gave an IC50 (MDA-MB-231 [1]; [15]) of 29 µM.

Cc1cc(O)c(C(=O)/C=C/c2ccccc2)c(-c2ccc(Cl)cc2)c1C(=O)/C=C/c1ccccc1 was tested, and the IC50 (HEK293; [12]) was 5 µM, the Activity (MDA-MB-231 [2]) was “Active” and the Activity (MDA-MB-231 [3]) was “Active”. The Activity (MDA-MB-231 [4]) was “Active”, the Activity (MDA-MB-231 [5]) was “Active” and the Activity (MDA-MB-231 [6]) was “Active”. The IC50 (MCF7; [13]) was 15 µM, the IC50 (HeLa; hela) was “Not Active” and the Activity (MDA-MB-231 [8]) was “Active”. The IC50 (MDA-MB-231 [1]; [15]) was 4.4 µM, the Activity (MDA-MB-231 [9]) was “Active” and the Activity (MDA-MB-231 [10]) was “Active”. For the same molecule, the Activity (MDA-MB-231 [11]) was “Active”.

For Cc1cc(O)c(C(=O)/C=C/c2cccc3ccccc23)c(-c2ccccc2)c1C(=O)/C=C/c1cccc2ccccc12, the IC50 (HEK293; hek293) was “Not Active”, the IC50 (MCF7; [13]) was 30 µM and the IC50 (HeLa; hela) was “Not Active”. The IC50 (MDA-MB-231 [1]; mda-mb-231) was “Not Active”.

With Cc1cc(O)c(C(=O)/C=C/c2ccccc2)c(-c2ccccc2)c1C(=O)/C=C/c1ccccc1 the IC50 (HEK293; hek293) was “Not Active”, the IC50 (MCF7; [13]) was 10 µM and the IC50 (HeLa; hela) was “Not Active”. The IC50 (MDA-MB-231 [1]; [15]) was 8.5 µM.
